Measured values from different studies.
Compare with care: the assays were run in different laboratories.
Target: Focal adhesion kinase 1 (PTK2, Homo sapiens, UniProt Q05397)

CCS(=O)(=O)c1cc2cc(C[C@](O)(CC(C)(C)c3ccc(F)cc3C(N)=O)C(F)(F)F)[nH]c2cn1 — remaining binding (cell-free assay; competition with immobilised ligand; 1 µM): 97%
CN(c1nccc(-c2cnn3ncccc23)n1)C1CC1 — remaining signal (cell-free assay; 1 µM): 100%
C[C@H](c1cccc(C#N)c1)n1cc(Cl)cc(C(N)=O)c1=N — remaining binding (cell-free assay; competition with immobilised ligand; 1 µM): 100%
Cc1ccc(Nc2nccc(N(C)c3ccc4c(C)n(C)nc4c3)n2)cc1S(N)(=O)=O — inhibition (enzyme activity; inhibitor; 0.3 µM): 4%
Cc1ccc(C(=O)Nc2ccc(CN3CCN(C)CC3)c(C(F)(F)F)c2)cc1C#Cc1cnc2cccnn12 — remaining activity (enzyme activity; inhibitor; 23.5 nM): 100%
COc1cc(-c2cc(-c3ccc(N4CCNCC4)cc3)cnc2C)cc(OC)c1OC — inhibition (enzyme activity; inhibitor; 1 µM): 16%
O=C1NC(=O)c2cc(Nc3ccc(F)cc3)c(Nc3ccc(F)cc3)cc21 — remaining signal (cell-free assay; 0.5 µM): 96%
COc1cc2ncnc(Nc3ccc(Oc4ccccc4)cc3C)c2cc1OC — inhibition (enzyme activity; inhibitor; 1 µM): 5%
Cc1cc(NC(=O)c2cccc3cc(-c4cccc5[nH]nc(N)c45)ccc23)ccc1F — activity vs control (enzyme activity; inhibitor; 0.1 µM): 98%
COc1cc2nccc(Oc3ccc(NC(=O)c4c5n(n(-c6ccc(F)cc6)c4=O)CCCC5)cc3)c2cc1OC — inhibition (enzyme activity; inhibitor; 0.1 µM): -10%
CNC(=O)c1cc(Oc2ccc(NC(=O)Nc3ccc(Cl)c(C(F)(F)F)c3)cc2)ccn1 — remaining signal (cell-free assay; 0.5 µM): 102%
CC/C(=N\NC(=O)NCc1cccc(O)c1)c1ccc(O)c(C)c1O — inhibition (enzyme activity; inhibitor; 0.1 µM): -3.8%
COc1ccnn2ncc(-c3ccnc(N(C)C)n3)c12 — remaining signal (cell-free assay; 1 µM): 100%
Cc1[nH]c(/C=C2\C(=O)Nc3ccc(F)cc32)c(C)c1C(=O)N[C@H]1CCN(C(=O)N(C)C)C1 — remaining activity (enzyme activity; inhibitor; 1 µM): 27%
Nc1ncnc2occ(-c3ccc(NC(=O)Nc4cc(C(F)(F)F)ccc4F)cc3)c12 — remaining signal (cell-free assay; inhibitor; 20 µM): 0.1%
Cc1sc(C(=O)NC2COC2)cc1-n1cc(NC(=O)Nc2c(F)cccc2Cl)cn1 — remaining activity (enzyme activity; inhibitor; 10 µM): 104%
CC(=O)Nc1c(C(C)=O)c(=O)n(C)c2nc(-c3ccc(Cl)cc3Cl)c(-c3ccc(Cl)cc3)cc12 — remaining binding (cell-free assay; competition with immobilised ligand; 1 µM): 100%
Nc1nc(Nc2ccc(S(N)(=O)=O)cc2)nn1C(=O)c1c(F)cccc1F — remaining signal (cell-free assay; 0.5 µM): 95.5%
CN1CC(Oc2cnc(C#N)cc2-c2ccn3nc(NC(=O)C4CC4)cc3c2)C1 — inhibition (enzyme activity; inhibitor; 1 µM): 1%
Cc1ccc(C(=O)NCc2ccsc2)cc1C#Cc1cn(C(C)C)c2ncnc(N)c12 — activity vs control (enzyme activity; inhibitor; 1 µM): 79%
Cc1nc(C2CCN(C(=O)c3ccc(OC(F)(F)F)cc3N)CC2)c2ncc(N3CCN(C)CC3)cc2n1 — remaining binding (cell-free assay; competition with immobilised ligand; 1 µM): 91%
CC(C)(C)c1nc2c(s1)c1nc(N)ncc1c1ccc(NS(=O)(=O)c3c(F)cccc3F)c(F)c12 — remaining activity (enzyme activity; inhibitor; radiometric; 1 µM): 99%
C[C@@H]1CN(c2cc(-c3nn(C)c4ccc(OC5(C)CC5)cc34)ncn2)C[C@H](C)O1 — remaining binding (cell-free assay; competition with immobilised ligand; 1 µM): 95%
CS(=O)(=O)Nc1cccc(-c2csc(NC(=O)CSc3nc4nccnc4c(=O)n3CCc3ccccc3)n2)c1 — inhibition (enzyme activity; inhibitor; 10 µM): 2%
C[C@H](c1ccnc(Nc2nc3ccc(-c4cc(N(C)C)ncn4)cc3[nH]2)c1)N1CCN(C(=O)CC(F)(F)F)CC1 — remaining binding (cell-free assay; competition with immobilised ligand; 0.1 µM): 100%
N[C@@H]1CCN(c2nccc(-c3cnn4ncccc34)n2)C1 — remaining signal (cell-free assay; 1 µM): 97%
N#CC1(c2ccccn2)CCN(Cc2cc(C(=O)N3CCCC3)c(=O)n3ccccc23)CC1 — remaining binding (cell-free assay; competition with immobilised ligand; 1 µM): 89%
Cc1ccc(NC(=O)c2ccc(C)c(C(F)(F)F)c2)cc1C#Cc1nn(C2CCC(O)CC2)c2ncnc(N)c12 (stereo not drawn) — remaining signal (cell-free assay; 10 µM): 45%
COCCOc1nc(-c2ccc(Cl)nc2)nc2c1CN(C(=O)c1ncn3ccccc13)CC2 — remaining binding (cell-free assay; competition with immobilised ligand; 0.1 µM): 99%
Cc1cnc(NC2CCOCC2)nc1-n1cnc(C(=O)NC(CN)c2cc(F)cc(Cl)c2)c1 (stereo not drawn) — remaining activity (enzyme activity; inhibitor; radiometric; 1 µM): 102%
